Results published in ChEMBL document CHEMBL1149410, “Discovery of a potent phenolic N1-benzylidene-pyridinecarboxamidrazone selective against Gram-positive bacteria” (Bioorg Med Chem Lett, 2006).
≈ marks a conversion by molar mass, not a printed value. Calls of active or inactive are those of the source. The rule behind the calls is not given here.

What was measured:
[1] = test system: Staphylococcus aureus; experiment: Antibacterial activity against 10 clinical isolate methicillin-resistant strains of Staphylococcus aureus; type: functional
Procedure, shortened: (§1)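 Agar dilution MIC on Mueller–Hinton agar. Bacteria were spotted with a multipoint inoculator and plates incubated at 37 °C for 18 h. MIC was taken as the lowest concentration inhibiting growth. The panels covered clinical MRSA isolates, methicillin-sensitive S. aureus, enterococci, Gram-negative bacteria and vancomycin-resistant enterococci.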

[2] = test system: Mycolicibacterium fortuitum; experiment: Antibacterial activity against Mycobacterium fortuitum; type: functional, organism-based
Procedure, shortened: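 The Mycobacterium fortuitum reference strain NCTC 10394 was screened for a zone of inhibition on Columbia agar supplemented with horse blood. Compounds were also screened at a single concentration in Middlebrook 7H9 broth with glycerol and ADC enrichment. The MIC was determined in broth when a zone or single-concentration activity was seen.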

[3] = test system: Pseudomonas aeruginosa; experiment: Antibacterial activity against Pseudomonas aeruginosa NCTC 6749; type: functional; procedure, shortened: as §1
[4] = test system: Staphylococcus haemolyticus; experiment: Antibacterial activity against clinical isolate of Staphylococcus haemolyticus; type: functional
Procedure, shortened: (§2)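 Agar dilution MIC on Mueller–Hinton agar, with a multipoint inoculator spotting the organisms. The MIC was the lowest concentration that inhibited growth after 18 h at 37 °C.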

[5] = test system: Stenotrophomonas maltophilia; experiment: Antibacterial activity against Stenotrophomonas maltophilia NCTC 10257; type: functional; procedure, shortened: as §1
[6] = test system: Enterococcus faecium; experiment: Antibacterial activity against Enterococcus faecium NCTC 7171; type: functional; procedure, shortened: as §2
[7] = test system: Staphylococcus aureus; experiment: Antibacterial activity against methicillin-sensitive Staphylococcus aureus Cowan 1; type: functional; procedure, shortened: as §1
[8] = test system: Staphylococcus aureus; experiment: Antibacterial activity against methicillin-sensitive Staphylococcus aureus NCTC 6571; type: functional; procedure, shortened: as §1
[9] = test system: Enterococcus faecalis; experiment: Antibacterial activity against Enterococcus faecalis isolate 1; type: functional; procedure, shortened: as §2
[10] = test system: Klebsiella pneumoniae; experiment: Antibacterial activity against Klebsiella pneumoniae 327; type: functional; procedure, shortened: as §1
[11] = test system: Enterobacter cloacae; experiment: Antibacterial activity against Enterobacter cloacae NCTC 11582; type: functional; procedure, shortened: as §1
[12] = test system: Bordetella bronchiseptica; experiment: Antibacterial activity against Bordetella bronchiseptica NCTC 8344; type: functional; procedure, shortened: as §1
[13] = test system: Enterococcus faecium; experiment: Antibacterial activity against Enterococcus faecium ACTCC 10541; type: functional; procedure, shortened: as §2
[14] = test system: Escherichia coli; experiment: Antibacterial activity against Escherichia coli W3110 R+; type: functional; procedure, shortened: as §1
[15] = test system: Enterococcus faecalis; experiment: Antibacterial activity against Enterococcus faecalis NCTC 5957; type: functional; procedure, shortened: as §2
[16] = test system: Escherichia coli; experiment: Antibacterial activity against Escherichia coli W3110 R-; type: functional; procedure, shortened: as §1
[17] = test system: Mycobacterium tuberculosis; experiment: Antibacterial activity against Mycobacterium tuberculosis H37Rv at 6.25 ug/ml; type: functional
Procedure, shortened: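 Inhibition of M. tuberculosis H37Rv (ATCC 27294) growth was tested in BACTEC 12B medium. Percent inhibition was recorded at a fixed concentration, and MIC was also determined.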

[18] = test system: Staphylococcus aureus; experiment: Antibacterial activity against methicillin-sensitive Staphylococcus aureus NCTC 10788; type: functional; procedure, shortened: as §1
[19] = test system: Serratia marcescens; experiment: Antibacterial activity against Serratia marcescens 4444; type: functional; procedure, shortened: as §1
[20] = test system: PBMC; experiment: Toxicity towards human mononuclear leucocytes at 1 mM; type: cell-based; conditions: 1000 µM
Procedure, shortened: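 Human mononuclear leucocytes were exposed to compound for 1 h, then held in compound-free medium for 18 h. Cell death was scored by trypan blue exclusion and reported as % leucocyte death. The test concentration was 1 mM, or 0.5 mM where solubility limited it.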

[21] = test system: Enterococcus faecalis; experiment: Antibacterial activity against Enterococcus faecalis isolate 2; type: functional; procedure, shortened: as §1
[22] = test system: Enterococcus faecalis; experiment: Antibacterial activity against Enterococcus faecalis isolate 3; type: functional; procedure, shortened: as §1
[23] = test system: Enterococcus faecalis; experiment: Antibacterial activity against Enterococcus faecalis isolate 5; type: functional; procedure, shortened: as §2
[24] = test system: Enterococcus; experiment: Antibacterial activity against vancomycin-resistant Enterococcus 3102095; type: functional; procedure, shortened: as §1
[25] = test system: Enterococcus; experiment: Antibacterial activity against vancomycin-resistant Enterococcus 3005353; type: functional; procedure, shortened: as §1
[26] = test system: Enterococcus faecalis; experiment: Antibacterial activity against Enterococcus faecalis isolate 4; type: functional; procedure, shortened: as §2
[27] = test system: Enterococcus; experiment: Antibacterial activity against vancomycin-resistant Enterococcus 3005323; type: functional; procedure, shortened: as §1
[28] = test system: Enterococcus; experiment: Antibacterial activity against vancomycin-resistant Enterococcus 3001562; type: functional; procedure, shortened: as §1
[29] = test system: Enterococcus; experiment: Antibacterial activity against vancomycin-resistant Enterococcus 3002066; type: functional; procedure, shortened: as §1
[30] = test system: Enterococcus; experiment: Antibacterial activity against vancomycin-resistant Enterococcus 3002043; type: functional; procedure, shortened: as §1
[31] = test system: Enterococcus; experiment: Antibacterial activity against vancomycin-resistant Enterococcus 3005426; type: functional; procedure, shortened: as §1

Cc1cc(C)c(O)c(/C=N/N=C(\N)c2ccncc2)c1
MIC [1]: inactive

COc1c(/C=N/N=C(\N)c2ccncc2)cc(C(C)(C)C)cc1C(C)(C)C
MIC [1]: inactive

CC(C)(C)c1cc(/C=N/N=C(\N)c2ccncc2)cc(C(C)(C)C)c1O
Activity [2]: inactive | MIC [3]: inactive | MIC [4]: inactive | MIC [5]: inactive | MIC [6]: inactive | MIC [7]: inactive | MIC [8]: > 256 µg/mL | MIC [9]: inactive | MIC [10]: inactive | MIC [11]: inactive | MIC [12]: inactive | MIC [13]: inactive | MIC [1]: > 256 µg/mL | MIC [14]: inactive | MIC [15]: inactive | MIC [16]: inactive | inhibition at 6.25 µg/mL [17]: 75% | MIC [18]: inactive | MIC [19]: inactive

N/C(=N\N=C\c1cc([N+](=O)[O-])ccc1O)c1ccncc1
Activity [2]: inactive | MIC [1]: 20 µg/mL (≈ 70.1 µM)

COc1ccc(/C=N/N=C(\N)c2ccncc2)c(O)c1
Activity [2]: inactive | MIC [1]: inactive

N/C(=N\N=C\c1cc(I)cc(I)c1O)c1ccncc1
MIC [1]: 10 µg/mL (≈ 20.3 µM)

N/C(=N\N=C\c1ccc(O)c(O)c1)c1ccncc1
Activity [2]: inactive | MIC [1]: inactive

N/C(=N\N=C\c1c(O)cc(O)cc1O)c1ccncc1
Activity [2]: inactive | MIC [1]: inactive

CC(C)(C)c1cc(C=O)c(O)c(C(C)(C)C)c1
Activity [20]: 32.7%

CN[C@H](CC(C)C)C(=O)N[C@H]1C(=O)N[C@@H](CC(N)=O)C(=O)N[C@H]2C(=O)N[C@H]3C(=O)N[C@H](C(=O)N[C@H](C(=O)O)c4cc(O)cc(O)c4-c4cc3ccc4O)[C@H](O)c3ccc(c(Cl)c3)Oc3cc2cc(c3O[C@@H]2O[C@H](CO)[C@@H](O)[C@H](O)[C@H]2O[C@H]2C[C@](C)(N)[C@H](O)[C@H](C)O2)Oc2ccc(cc2Cl)[C@H]1O [VANCOMYCIN]
MIC [21]: 0.25 µg/mL (≈ 0.173 µM) | MIC [22]: 0.25 µg/mL (≈ 0.173 µM) | MIC [3]: > 16 µg/mL | MIC [23]: 2 µg/mL (≈ 1.38 µM) | MIC [4]: 8 µg/mL (≈ 5.52 µM) | MIC [24]: > 16 µg/mL | MIC [5]: > 16 µg/mL | MIC [6]: 0.12 µg/mL (≈ 0.0828 µM) | MIC [7]: 0.12 µg/mL (≈ 0.0828 µM) | MIC [8]: 0.12 µg/mL (≈ 0.0828 µM) | MIC [25]: > 16 µg/mL | MIC [26]: 16 µg/mL (≈ 11 µM) | MIC [27]: > 16 µg/mL | MIC [9]: 0.12 µg/mL (≈ 0.0828 µM) | MIC [10]: > 16 µg/mL | MIC [28]: 4 µg/mL (≈ 2.76 µM) | MIC [11]: > 16 µg/mL | MIC [29]: 4 µg/mL (≈ 2.76 µM) | MIC [12]: > 16 µg/mL | MIC [13]: 0.12 µg/mL (≈ 0.0828 µM) | MIC [30]: 4 µg/mL (≈ 2.76 µM) | MIC [1]: 0.05 µg/mL (≈ 0.0345 µM) | MIC [14]: > 16 µg/mL | MIC [31]: 4 µg/mL (≈ 2.76 µM) | MIC [15]: 0.25 µg/mL (≈ 0.173 µM) | MIC [16]: > 16 µg/mL | MIC [18]: 0.25 µg/mL (≈ 0.173 µM) | MIC [19]: > 16 µg/mL

CC(C)(C)c1cc(/C=N/N=C(\N)c2cnccn2)c(O)c(C(C)(C)C)c1
Activity [2]: inactive | MIC [1]: inactive

CC(C)(C)c1cc(/C=N/N=C(\N)c2ccc3ccccc3n2)c(O)c(C(C)(C)C)c1
Activity [2]: inactive | MIC [1]: inactive

N/C(=N\N=C\c1cc(Br)cc([N+](=O)[O-])c1O)c1ccncc1
Activity [2]: inactive | MIC [1]: inactive
